{"source": "ChEMBL document CHEMBL4673366", "about": "“Cyclic Phosphopantothenic Acid Prodrugs for Treatment of Pantothenate Kinase-Associated Neurodegeneration” (J Med Chem, 2020)", "key": {"[1]": {"experiment": "Effect on free coenzyme A level in C57BL6 mouse brain at 500 mg/kg, po administered as single dose measured after 6 hr UPLC quadrupole-time-of-flight mass spectrometry (Rvb =100%)", "assay_type": "functional", "in_short": "(§1)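 C57BL6 mice, three per time point, received one oral 500 mg/kg dose of isotopically labeled prodrug, and brains were taken at 0, 1, 6 and 24 h. Brains were homogenized in water (3 mL/g), protein was precipitated with MeOH, and dried supernatant was reconstituted in 10 mM ammonium acetate (pH ~5). Analysis was UPLC-QTOF MS in positive ESI, scoring labeled CoA (+6, +4 amu) as a share of free CoA.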"}, "[2]": {"experiment": "Effect on free coenzyme A level in C57BL6 mouse brain at 500 mg/kg, po administered as single dose measured after 1 hr UPLC quadrupole-time-of-flight mass spectrometry (Rvb =100%)", "assay_type": "functional", "in_short": "as §1"}, "[3]": {"experiment": "Induction of Coenzyme A regeneration in human IMR-32 PANK2 knockdown cells at 50 uM for 24 hrs by HPLC analysis relative to control", "assay_type": "functional", "in_short": "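PANK2-knockout neuroblastoma cells were grown in MEM with 10% FBS and 1 µg/mL puromycin and seeded at 0.2×10⁶ cells/well. After 72 h, they were dosed at 50 µM in DMSO (final 0.1%) at 37 °C. Washed, frozen pellets were reconstituted in ammonium acetate (pH 5.1) with internal standard, and free CoA was measured by LC-MS/MS. Intracellular volume was taken as 2 µL/10⁶ cells; results are fold over vehicle-treated cells.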"}, "IMR-32 [4]": {"test_system": "IMR-32", "experiment": "Increase in tubulin acetylation in human IMR-32 PANK2 knockdown cells at 50 uM for 48 hrs by Western blot analysis", "assay_type": "functional"}, "[5]": {"experiment": "Effect on free coenzyme A level in C57BL6 mouse brain at 500 mg/kg, po administered as single dose measured after 24 hrs UPLC quadrupole-time-of-flight mass spectrometry (Rvb =100%)", "assay_type": "functional", "in_short": "as §1"}, "IMR-32 [6]": {"test_system": "IMR-32", "experiment": "Decrease in lipid droplet content in human IMR-32 PANK2 knockdown cells at 10 uM for 48 hrs by Nile red staining based inverted microscopic analysis", "assay_type": "functional", "in_short": "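PANK2-knockout neuroblastoma cells were treated for 48 h, then fixed and stained with 100 ng/mL Nile Red. Cells were imaged on an inverted microscope at 60×, and lipid droplet content was quantified by plate fluorimetry. Data are mean ± sd of two biological replicates, each in duplicate; two-tailed paired Student's t-test.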"}, "IMR-32 [7]": {"test_system": "IMR-32", "experiment": "Increase in histone H3 acetylation in human IMR-32 PANK2 knockdown cells at 50 uM for 48 hrs by Western blot analysis", "assay_type": "functional"}}, "note": "Calls of active or inactive are those of the source. No cut-off for these calls is given here.", "data": [{"smiles": "COC(=O)CCNC(=O)[C@@H]1OP(=O)(OCOC(=O)C(C)(C)C)OCC1(C)C", "note": "(mixture of isomers)", "values": [{"measurement": "Activity", "setting": "[1]", "result": 92, "unit": "%"}, {"measurement": "Activity", "setting": "[2]", "result": 100, "unit": "%"}, {"measurement": "fold change (FC)", "setting": "[3]", "result": 180}, {"measurement": "Activity", "setting": "IMR-32 [4]", "result": "Active"}, {"measurement": "Activity", "setting": "[5]", "result": 85, "unit": "%"}, {"measurement": "inhibition", "setting": "IMR-32 [6]", "result": "Active"}, {"measurement": "Activity", "setting": "IMR-32 [7]", "result": "Active"}]}]}
